RGS4 block: inhibitors of human RGS4 | HEK293 M3R/RGS4 inducible, Fluo-4 calcium flux; stronger effect = higher value; triggered by carbachol at its EC20 | B-score at 10 µM | 0.45% of 310,000 active | AID 463165;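 active = B-score, a plate-corrected calcium signal, over three deviations above library mean, with baseline fluorescence within five deviations of library mean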;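 note: RGS4 expression induced by doxycycline in cells with stable M3 receptor; B-score is computed from the integrated fluorescence ratio over baseline after carbachol; higher B-score means a larger calcium signal and so more RGS4 inhibition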
Target sequence (P49798 whole entry, looked up): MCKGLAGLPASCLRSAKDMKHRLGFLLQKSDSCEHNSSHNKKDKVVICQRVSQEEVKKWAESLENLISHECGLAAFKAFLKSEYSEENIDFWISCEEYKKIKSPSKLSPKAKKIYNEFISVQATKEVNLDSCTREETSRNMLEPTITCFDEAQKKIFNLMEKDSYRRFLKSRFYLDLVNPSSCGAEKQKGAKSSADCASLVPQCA
MrgX1 antag: human MrgX1 receptor antagonism, primary screen; 1.3% of 310,000 active; B-score at 10 µM; MRGX1-HEK293 calcium flux, Fluo-4, BAM8-22 antagonism; stronger effect = lower value; AID 588676;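 active = calcium-response B-score plate-corrected more than 3 library SD below zero, starting fluorescence within 5 deviations, no agonist response on first addition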;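 note: peak minus trough fluorescence over baseline after final BAM8-22 challenge near maximal dose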
Target sequence (Q96LB2 whole entry, looked up): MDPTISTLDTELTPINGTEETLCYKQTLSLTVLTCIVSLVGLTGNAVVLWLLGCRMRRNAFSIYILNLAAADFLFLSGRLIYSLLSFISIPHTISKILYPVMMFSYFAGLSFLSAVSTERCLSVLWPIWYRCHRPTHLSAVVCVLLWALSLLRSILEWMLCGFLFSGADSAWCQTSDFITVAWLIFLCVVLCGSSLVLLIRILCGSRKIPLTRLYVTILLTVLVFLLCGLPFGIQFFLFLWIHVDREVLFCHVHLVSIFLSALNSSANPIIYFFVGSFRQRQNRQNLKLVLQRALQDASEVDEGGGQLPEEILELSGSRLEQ
MrgX1 PAM: allosterically activates human MrgX1 receptor signaling; Q96LB2; MrgX1-HEK293, Fluo-4 calcium flux, FDSS; stronger effect = higher value; B-score at 10 µM; 0.63% of 310,000 active; AID 588675;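 active = plate-corrected calcium response at least 3 library SD above typical, normal starting fluorescence, not activating the receptor alone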;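 note: compound read alongside a low EC10 to EC30 dose of BAM8-22 agonist; peak minus trough fluorescence over baseline measured at the second addition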
MrgX1 agonist: human MrgX1 receptor agonism, primary screen | MrgX1-HEK293 cells, Fluo-4 calcium fluorescence, agonist mode; stronger effect = higher value | B-score at 10 µM | AID 588627 | 0.44% of 310,000 active;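 active = calcium response B-score plate-corrected fluorescence ratio at least 3 library SD, with starting fluorescence B-score inside 5 SD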
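Test system: Stable human MrgX1 HEK293 cell line | Schedule: Overnight plating before 1 h dye loading | Read-out basis: Baseline-normalised fluorescence change ratio, B-scored | Detection: Kinetic calcium dye fluorescence, Fluo-4 NW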
RGS4 act: RGS4 potentiation or activation. HEK293 M3R/inducible RGS4, carbachol calcium flux Fluo4; stronger effect = lower value. 0.92% of 310,000 active. B-score at 10 µM;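 active = B-score of the integrated calcium signal more than 4 SD below the library mean, with starting fluorescence not abnormally high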;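 note: negative B-score means reduced calcium response which marks RGS4 activation or potentiation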
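Assay system: HEK293 FlpIn-TREx cells, stable M3R, doxycycline-inducible RGS4 / Probe or stimulus: carbachol, ECmax concentration / Times: overnight RGS4 induction, 30 min dye load 37 °C, 20 min compound RT / Signal: kinetic calcium fluorescence imaging with Fluo4-AM dye, 2 µM / Measure: Agonist-evoked peak-minus-minimum fluorescence over baseline, integrated ratio, B score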
Of the large screens only hits and unclear results are named; the others gave an inactive call; ! = not active in a repeat. A selection: hits, their analogues and other compounds. The true share with any hit is near 3.5%.

COc1ccc2cc(C(=O)N3CCCC(Nc4ccc(F)cc4)C3)n(C)c2c1 (centres undefined)	none
CC(=O)OCCn1c(C)[n+](CCOC(C)=O)c2cc(Cl)c(Cl)cc21	none
CCCOc1cccc(-c2cc(C(=O)N/N=C/c3cccnc3)c3ccccc3n2)c1	RGS4 act -8.1
Cc1ccccc1CN1C(=O)c2ccccc2S(=O)c2ccc(C(=O)NCCCN3CCOCC3)cc21 (centres undefined)	none
CCOc1cc(/C=N/NC(=O)c2ccc(CN3CCOCC3)cc2)ccc1OC	none
O=C(COc1ccc(Cl)cc1)NCc1nnc(SCC(=O)NC2CCCC2)o1	MrgX1 antag -6.4
COc1ccccc1N1C(=N)S/C(=C\c2ccc(-c3ccccc3C(=O)O)o2)C1=O	MrgX1 PAM 11
CCCN(CC(=O)Nc1ccccc1OC)Cc1c(O)ccc2ccccc12	none
COC(=O)c1cc2c(=O)c3ccccc3oc2nc1/C=C/N(C)C	MrgX1 agonist 68
COc1ccc(N2CCN(C(=O)CC34CC5CC(CC(C5)C3)C4)CC2)c([N+](=O)[O-])c1	none
CCN1/C(=C/c2cc[n+](C)cc2)C=Cc2cc(C)ccc21	MrgX1 antag -7 (no result: RGS4 block, RGS4 act)
O=C(/C=C/c1ccco1)NCC(=O)N/N=C/c1ccc(Cl)cc1	MrgX1 antag -5
CCCOc1cccc(C(=O)NCCNC(=O)c2ccco2)c1	none
COc1cc(Br)cc(Br)c1OCC(=O)N/N=C/c1c(C)n(C)n(-c2ccccc2)c1=O	none
Cc1ccc(C(=O)NCCSc2ccccc2)cc1S(=O)(=O)Nc1ccccc1	none
CN1C(=O)C(Cc2cnc[nH]2)NC1=S (centres undefined)	none
S=C1NC2=C(CCC/C2=C\c2ccccc2)C(c2ccccc2)N1 (centres undefined)	none
CC[N+](C)(CC)CCC/C(=N/O)C(O)(c1ccccc1)c1ccccc1	RGS4 act -9.72
CCN(CC)C(=O)c1[nH]cnc1C(=O)Nc1ccc(OC)cc1	none
CCOC(=O)C1CCCN(C(=O)/C(=C/c2ccco2)NC(=O)c2ccccc2)C1 (centres undefined)	RGS4 act -7
CC(C)c1ccccc1NC(=O)CNCCOc1ccccc1F	RGS4 act -7.2
O=CN/N=C/c1c(O)ccc2ccccc12	MrgX1 antag -5
CCOC(=O)c1c(C)[nH]c(C)c1C(=O)CSc1nc2ccccc2c(=O)n1-c1ccc(C)cc1	RGS4 act -7.2
O=C(O)/C(=C\c1cccs1)c1ccccc1	none
FC(F)(F)c1nc(-c2ccncc2)ncc1-c1nnnn1-c1ccccc1	none
Cc1nnc2ccc(-c3ccc(NS(=O)(=O)c4ccccc4F)cc3)nn12	none
COc1ccc(/C=c2\sc3nc(=O)c(C)nn3c2=O)c(OC)c1	MrgX1 agonist 27
CCOC1=C/C(=C/c2c(N)n3nc(CC(=O)N4CCCC4)sc3nc2=O)C=CC1=O	MrgX1 agonist 31
Cc1nc2ccccn2c1C(=O)N/N=C/c1ccc([N+](=O)[O-])o1	MrgX1 antag -6
CCOP(=O)(O)c1ccccc1OCCCCCOc1ccccc1P(=O)(O)OCC	none
CC1CCC2(CC1)NC(=O)N(CC(=O)Nc1cccc(S(=O)(=O)N3CCOCC3)c1)C2=O (centres undefined)	none
CCCCCc1ccc(OCCCC[n+]2ccccc2)c(CCCCC)c1	RGS4 act -7.8
N#C/C(=C\c1c(Cl)cccc1Cl)c1nc2ccccc2[nH]1	MrgX1 PAM 8.7
CC(=O)c1ccc(NC(=O)Cn2nc(C)c([N+](=O)[O-])c2C)cc1	none
COc1ccc(NC(=O)/C(C#N)=C\c2ccc(N3CCOCC3)o2)cc1	RGS4 act -8.6
Cc1ccc(C2=CC(c3ccc(C)cc3)n3ncnc3N2)cc1 (centres undefined)	none
COc1ccc(-c2cc(C(=O)Nc3cc(S(=O)(=O)N4CCOCC4)ccc3N3CCOCC3)c3ccccc3n2)cc1	RGS4 act -7
COc1ccc2nc(Nc3nc(CSc4nc5ccccc5[nH]4)cc(=O)[nH]3)nc(C)c2c1	none
NC(=NCCCCCCN=C(N)/N=C(\N)Nc1ccc(Cl)cc1)/N=C(\N)Nc1ccc(Cl)cc1	MrgX1 antag -5.7
COc1ccc(CCNC(=O)C(=O)NCC2CCCN2S(=O)(=O)c2ccc(OC)cc2)cc1 (centres undefined)	RGS4 act -7.1
CN(c1ncnc(N)c1[N+](=O)[O-])C1CCCCC1	MrgX1 agonist 27
O=C(N/N=C/c1c(O)n(-c2ccc(Cl)cn2)c(=O)c2ccccc12)c1ccncc1	RGS4 act -9.6
O=C(O)CCCNC(=O)Cc1ccccc1	none
O=C(O)c1ccc(/C=N/NC(=O)C2CC2(c2ccccc2)c2ccccc2)cc1 (centres undefined)	MrgX1 antag -5.71
COc1ccccc1OCCNC(=O)CC(NC(C)=O)c1ccccc1 (centres undefined)	none
O=C(CCSc1ccc(Cl)cc1)N1CCN(c2ccc(O)cc2)CC1	RGS4 act -7.2
CCOc1cc(/C=C2/C(=O)ON=C2C)cc(Br)c1O	MrgX1 agonist 58
COc1ccccc1C1/C(=C(\O)c2ccc3c(c2)OCCO3)C(=O)C(=O)N1Cc1cccnc1 (centres undefined)	none
CC1CCc2c(sc3nc(C(C)(C)C)nc(N4CCN(C(=O)CCl)CC4)c23)C1 (centres undefined)	RGS4 act -7.6
O=S(=O)(Nc1ccc2c(c1)OCCO2)c1cccs1	MrgX1 antag -4.6
CCN(CC)S(=O)(=O)c1ccc(OC(C)C)c(NC(=O)c2c3c(nc4ccccc24)CCN(Cc2ccccc2)C3)c1	MrgX1 antag -5
O=C(/C=C/NNC(=O)c1ccc(Br)cc1)c1ccccc1	none
Fc1cccc(Cl)c1CNC(c1ccccc1)c1ccccc1	RGS4 act -7.05
COc1ccc(-c2c(-c3ccc(OCC(=O)NN)cc3O)n[nH]c2C)cc1OC	none
Cc1c(C(=O)Nc2ccccc2)sc2nc[nH]c(=O)c12	none
CCOc1cccc(N(C(=O)CNC(=O)c2ccco2)C(C(=O)NCC2CCCO2)c2ccccc2)c1 (centres undefined)	none
N/C(=N\OC(=O)COc1ccc([N+](=O)[O-])cc1)c1ccncc1	none
CC12CCC(C/C1=N/NC(=O)COc1ccccc1Cl)C2(C)C (centres undefined)	none
